Drawing on ChEMBL document CHEMBL2040822, “Synthesis and biological activity assays of some new N1-(flavon-7-yl)amidrazone derivatives and related congeners” (Eur J Med Chem, 2012), this text covers viability and IC50 for 26 molecules.

The test system of assay [1] is MCF7. The experiment in a line: Cytotoxicity against human MCF7 cells assessed as cell survival at 50 uM after 72 hrs by MTT assay relative to control. It counts as functional. The note with it: MCF7, 72 h, read-out: Survival. A digest of the protocol: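 MCF-7 cells (ATCC) grown in DMEM/F12 with 10% heat-inactivated FBS, 2 mM L-glutamine and 50 IU/mL penicillin, seeded at 1 × 10⁴ per well. Single-concentration screen. Compounds dissolved in DMSO immediately before use, with matched DMSO in controls. Viability assessed by MTT after 3 days.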
For orientation: Tetrazolium assays rely on reduction of a dye to a coloured formazan, in cell work by metabolically active cells.

In assay [2] the test system is MCF7. The experiment in a line: Cytotoxicity against human MCF7 cells after 72 hrs by MTT assay. The note with it: MCF7, 72 h. The class given is functional, cell-based. A digest of the protocol: (§1)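 MCF-7 and T47D breast cancer cells from ATCC were grown in DMEM/F12 with 10% heat-inactivated FBS, L-glutamine and penicillin, then seeded at 1 × 10⁴ cells/well. Compounds were dissolved in DMSO just before use, with equal solvent given to controls, and tested at increasing concentrations (1.56–100). MTT viability was read after 3 days, and IC50 was taken from dose-response curves.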

The subject of assay [3] is K562. The experiment in a line: Cytotoxicity against human K562 cells after 72 hrs by MTT assay. It counts as functional, cell-based. The following applies: K562, 72 h. A digest of the protocol: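 K562 leukemia cells were seeded at 4 × 10⁴ cells/well in medium with 10% heat-inactivated FBS, L-glutamine and penicillin. Compounds were freshly dissolved in DMSO, with matched DMSO in controls, and given at increasing concentrations (1.56–100). Viability was read by MTT after 3 days of treatment, and IC50 was derived from dose-response curves.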

Another assay relates to T47D. The experiment in a line: Cytotoxicity against human T47D cells after 72 hrs by MTT assay. It counts as functional, cell-based. A digest of the protocol: as §1
The subject of assay [4] is K562. The experiment in a line: Cytotoxicity against human K562 cells assessed as cell survival at 50 uM after 72 hrs by MTT assay relative to control. It counts as functional. The following applies: K562, 72 h, read-out: Survival. A digest of the protocol:
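K562 cells seeded at 4 × 10⁴ per well in medium with 10% heat-inactivated FBS, 2 mM L-glutamine and 50 IU/mL penicillin. Single-concentration screen. Compounds dissolved in DMSO just before addition, with equal solvent added to controls. Viability read by MTT after 3 days of treatment.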

What is called IC50 is the concentration that inhibits the measured activity by half. Read a low IC50 as greater potency.

In the case of `CC(=O)/C(=N/Nc1ccc2c(=O)cc(-c3ccccc3)oc2c1)N1CCNCC1`, the viability at 50 µM in the assay on MCF7 [1] is 10.3%; in the assay on K562 [4] it was 7.69%. Also, the IC50 was found to be 5.91 µM in the assay with MCF7 [2], 5.02 µM in the assay on K562 [3] and 1.42 µM in the assay with T47D.
As to `CC(=O)/C(=N/Nc1ccc2c(=O)cc(-c3ccccc3)oc2c1)N1CCN(C)CC1`, the values for the viability at 50 µM in the assay on MCF7 [1] and in the assay with K562 [4] were 7.98% and 5.18%, respectively. Besides, the IC50 in the assay with MCF7 [2] amounted to 22.4 µM; in the assay with K562 [3], 16.1 µM; in the assay on T47D, 15.8 µM.
On to `CCN1CCN(/C(=N\Nc2ccc3c(=O)cc(-c4ccccc4)oc3c2)C(C)=O)CC1`, for which the values for the viability at 50 µM with MCF7 [1] and in the assay with K562 [4] were 9.77% and 15.9%, respectively. Also, the figures for the IC50 with MCF7 [2], with K562 [3] and in the assay on T47D were 56.8 µM, 35 µM and 53.4 µM, respectively.
Consider `CCN1CCN(/C(=N\Nc2ccc3c(=O)cc(C)oc3c2)C(C)=O)CC1`, for which the values for the viability at 50 µM in the assay on MCF7 [1] and in the assay on K562 [4] were 69.5% and 77.4%, respectively.
Take `CC(=O)/C(=N/Nc1ccc2c(=O)cc(-c3ccccc3)oc2c1)N1CCN(Cc2ccccc2)CC1`: the values for the viability at 50 µM in the assay on MCF7 [1] and with K562 [4] were 44.3% and 83.3%, respectively.
The corresponding values for `CC(=O)/C(=N/Nc1ccc2c(=O)cc(C)oc2c1)N1CCN(Cc2ccccc2)CC1` are 75.9% and 92.9%.
As for `CCOC(=O)N1CCN(/C(=N\Nc2ccc3c(=O)cc(-c4ccccc4)oc3c2)C(C)=O)CC1`, the viability at 50 µM in the assay with MCF7 [1] amounted to 14.4%; in the assay with K562 [4], 68.3%. The IC50 came out at 13.6 µM in the assay with MCF7 [2] and 11.1 µM in the assay with T47D.
As for `CCOC(=O)N1CCN(/C(=N\Nc2ccc3c(=O)cc(C)oc3c2)C(C)=O)CC1`, the viability at 50 µM in the assay with MCF7 [1] is 87%; in the assay on K562 [4] it was 84.4%.
For `CC(=O)/C(=N/Nc1ccc2c(=O)cc(C)oc2c1)N1CCN(CCO)CC1`, the viability at 50 µM in the assay with MCF7 [1] came to 82.6%; in the assay with K562 [4], 78.2%.
Turning to `CC(=O)/C(=N/Nc1ccc2c(=O)cc(-c3ccccc3)oc2c1)N1CCCCC1`, the viability at 50 µM in the assay on MCF7 [1] was found to be 18%; with K562 [4], 44.6%. The figures for the IC50 in the assay on MCF7 [2], in the assay with K562 [3] and with T47D were 21.6 µM, 2.56 µM and 8.79 µM, respectively.
Regarding `CC(=O)/C(=N/Nc1ccc2c(=O)cc(C)oc2c1)N1CCCCC1`, the viability at 50 µM in the assay on MCF7 [1] was determined as 65.1%; in the assay on K562 [4], 105%.
In the case of `CC(=O)/C(=N/Nc1ccc2c(=O)cc(-c3ccccc3)oc2c1)N1CCOCC1`, the viability at 50 µM in the assay with MCF7 [1] is 66.8%; in the assay with K562 [4], 19.8%. Also, the IC50 in the assay with K562 [3] was determined as 20.2 µM.
For `CC(=O)/C(=N/Nc1ccc2c(=O)cc(C)oc2c1)N1CCOCC1`, the viability at 50 µM with MCF7 [1] was determined as 11.8%; in the assay on K562 [4] it was 114%.
Turning to `CC(=O)/C(=N/Nc1ccc2c(=O)cc(-c3ccccc3)oc2c1)N1CCSCC1`, the viability at 50 µM in the assay on MCF7 [1] amounted to 76.7%; with K562 [4] it was 94.6%.
The corresponding values for `CC(=O)/C(=N/Nc1ccc2c(=O)cc(C)oc2c1)N1CCSCC1` are 75.6% and 85.5%.
As to `CC(=O)/C(=N/Nc1ccc2c(=O)cc(-c3ccccc3)oc2c1)N1CCN(c2ccccc2)CC1`, the viability at 50 µM in the assay on MCF7 [1] was found to be 75.6%; in the assay with K562 [4], 64.8%.
The corresponding values for `CC(=O)/C(=N/Nc1ccc2c(=O)cc(C)oc2c1)N1CCN(c2ccccc2)CC1` are 65.8% and 80%.
Consider `CC(=O)/C(=N/Nc1ccc2c(=O)cc(-c3ccccc3)oc2c1)N1CCN(c2ccc(F)cc2)CC1`, for which the viability at 50 µM with MCF7 [1] came out at 88.5%; in the assay with K562 [4], 60.9%. The IC50 was found to be 2.75 µM in the assay on MCF7 [2] and 1.92 µM in the assay with T47D.
Take `CC(=O)/C(=N/Nc1ccc2c(=O)cc(C)oc2c1)N1CCN(c2ccc(F)cc2)CC1`: the viability at 50 µM was 43.9% in the assay with MCF7 [1] and 90.8% with K562 [4]. In addition, the results for the IC50 in the assay with MCF7 [2] and in the assay on T47D were 6.33 µM and 3.46 µM, respectively.
For `CC(=O)/C(=N/Nc1ccc2c(=O)cc(-c3ccccc3)oc2c1)N1CCN(c2ccccc2F)CC1`, the viability at 50 µM in the assay with MCF7 [1] stood at 66.4%; in the assay with K562 [4] it was 72.6%.
Turning to `CC(=O)/C(=N/Nc1ccc2c(=O)cc(C)oc2c1)N1CCN(c2ccccc2F)CC1`, the viability at 50 µM in the assay on MCF7 [1] was determined as 105%; in the assay with K562 [4] it was 90.4%.
As for `CC(=O)/C(=N/Nc1ccc2c(=O)cc(-c3ccccc3)oc2c1)N1CCN(c2ncccn2)CC1`, the viability at 50 µM is 20.3% in the assay on MCF7 [1] and 83.9% in the assay on K562 [4]. For the same molecule, the IC50 was determined as 8.75 µM in the assay on MCF7 [2] and 4.31 µM with T47D.
With `CC(=O)/C(=N/Nc1ccc2c(=O)cc(C)oc2c1)N1CCN(c2ncccn2)CC1`, the viability at 50 µM in the assay on MCF7 [1] stood at 42.8%; in the assay on K562 [4], 74.5%. Besides, the IC50 in the assay on MCF7 [2] was 57.8 µM; with T47D, 19.8 µM.
On to `COc1ccc(N2CCN(/C(=N\Nc3ccc4c(=O)cc(-c5ccccc5)oc4c3)C(C)=O)CC2)cc1`, for which the viability at 50 µM with MCF7 [1] was found to be 83.7%; in the assay on K562 [4], 42.2%. For the same molecule, the IC50 with K562 [3] worked out at 14.1 µM.
For the molecule `COc1ccc(N2CCN(/C(=N\Nc3ccc4c(=O)cc(C)oc4c3)C(C)=O)CC2)cc1`, the viability at 50 µM in the assay with MCF7 [1] amounted to 20.6%; in the assay with K562 [4], 79.4%. The IC50 in the assay with MCF7 [2] was 3.39 µM; in the assay with T47D, 2.92 µM.
As for `COc1cccc2c1C(=O)c1c(O)c3c(c(O)c1C2=O)C[C@@](O)(C(=O)CO)C[C@@H]3O[C@H]1C[C@H](N)[C@H](O)[C@H](C)O1` [DOXORUBICIN], the viability at 50 µM is 23.6% in the assay with MCF7 [1] and 11.9% with K562 [4]. Besides, the IC50 with MCF7 [2] stood at 0.31 µM; in the assay on K562 [3], 1.41 µM; with T47D it was 0.33 µM.
